Converted amounts (≈) assume the structure as drawn. The source made the active and inactive calls. The calls are words filed in the database; no cut-off is given here.
Experiments:
Candida albicans [1] = assay: Antifungal activity against Candida albicans ATCC 10231 assessed as fungal growth inhibition by double dilution method; assay type: functional
Procedure, shortened: (§1)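 Broth microdilution after CLSI M27-A3/M38-A2 with minor changes. Single colony grown overnight in YPD at 35 °C, 200 rpm. Compound final range 0.06-31.3 µg/mL; incubated 48 h at 35 °C.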

Candida albicans [2] = assay: Antifungal activity against Candida albicans ATCC 64124 assessed as fungal growth inhibition by double dilution method; assay type: functional
Procedure, shortened: (§2)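 Broth microdilution after CLSI M27-A3/M38-A2 with minor modifications. A single colony was grown overnight in YPD at 35 °C with shaking at 200 rpm. Cells were mixed 1:1 with compound (final 0.06-31.3 µg/mL, from DMSO stocks) and incubated 48 h at 35 °C.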

Candida albicans [3] = assay: Antifungal activity against itraconazole/fluconazole susceptible Candida albicans ATCC MYA-2876 assessed as fungal growth inhibition by double dilution method; assay type: functional; procedure, shortened: as §2
Candida albicans [4] = assay: Antifungal activity against itraconazole/fluconazole resistant Candida albicans ATCC 90819 assessed as fungal growth inhibition by double dilution method; assay type: functional; procedure, shortened: as §2
Candida albicans [5] = assay: Antifungal activity against itraconazole/fluconazole susceptible Candida albicans ATCC MYA-2310 assessed as fungal growth inhibition by double dilution method; assay type: functional; procedure, shortened: as §2
Candida albicans [6] = assay: Antifungal activity against itraconazole/fluconazole resistant Candida albicans ATCC MYA-1237 assessed as fungal growth inhibition by double dilution method; assay type: functional; procedure, shortened: as §2
Candida albicans [7] = assay: Antifungal activity against itraconazole/fluconazole resistant Candida albicans ATCC MYA-1003 assessed as fungal growth inhibition by double dilution method; assay type: functional; procedure, shortened: as §2
Nakaseomyces glabratus [8] = assay: Antifungal activity against Candida glabrata ATCC 2001 assessed as fungal growth inhibition by double dilution method; assay type: functional; procedure, shortened: as §1
Pichia kudriavzevii [9] = assay: Antifungal activity against Pichia kudriavzevii ATCC 6258 assessed as fungal growth inhibition by double dilution method; assay type: functional; procedure, shortened: as §1
Nakaseomyces glabratus [10] = assay: Antifungal activity against Candida glabrata ATCC 22019 assessed as fungal growth inhibition by double dilution method; assay type: functional; procedure, shortened: as §1
[Candida] auris [11] = Antifungal activity against Candida auris AR Bank # 0384 assessed as fungal growth inhibition by double dilution method; assay type: functional; conditions: Candidozyma auris; procedure, shortened: as §1
[Candida] auris [12] = Antifungal activity against Candida auris AR Bank # 0390 assessed as fungal growth inhibition by double dilution method; assay type: functional; conditions: Candidozyma auris; procedure, shortened: as §1
Cryptococcus neoformans = assay: Antifungal activity against Cryptococcus neoformans ATCC MYA-895 assessed as fungal growth inhibition by double dilution method; assay type: functional; procedure, shortened: as §1
Aspergillus terreus = assay: Antifungal activity against Aspergillus terreus ATCC MYA-3633 assessed as fungal growth inhibition by double dilution method; assay type: functional
Aspergillus fumigatus [13] = assay: Antifungal activity against Aspergillus fumigatus NRRL 163 assessed as fungal growth inhibition by double dilution method; assay type: functional
Aspergillus flavus = assay: Antifungal activity against Aspergillus flavus ATCC MYA-3631 assessed as fungal growth inhibition by double dilution method; assay type: functional
Aspergillus nidulans = assay: Antifungal activity against Aspergillus nidulans ATCC 38163 assessed as fungal growth inhibition by double dilution method; assay type: functional
Aspergillus fumigatus [14] = assay: Antifungal activity against Aspergillus fumigatus NRRL 5109 assessed as fungal growth inhibition by double dilution method; assay type: functional
Aspergillus fumigatus [15] = assay: Antifungal activity against Aspergillus fumigatus NRRL 6113 assessed as fungal growth inhibition by double dilution method; assay type: functional
[Candida] auris [16] = Antifungal activity against Candida auris AR Bank # 381 assessed as fungal growth inhibition by double dilution method; assay type: functional; conditions: Candidozyma auris; procedure, shortened: as §1
[Candida] auris [17] = Antifungal activity against Candida auris AR Bank # 382 assessed as fungal growth inhibition by double dilution method; assay type: functional; conditions: Candidozyma auris; procedure, shortened: as §1
[Candida] auris [18] = Antifungal activity against Candida auris AR Bank # 383 assessed as fungal growth inhibition by double dilution method; assay type: functional; conditions: Candidozyma auris; procedure, shortened: as §1
[Candida] auris [19] = Antifungal activity against Candida auris AR Bank # 384 assessed as fungal growth inhibition by double dilution method; assay type: functional; conditions: Candidozyma auris; procedure, shortened: as §1
[Candida] auris [20] = Antifungal activity against Candida auris AR Bank # 385 assessed as fungal growth inhibition by double dilution method; assay type: functional; conditions: Candidozyma auris; procedure, shortened: as §1
[Candida] auris [21] = Antifungal activity against Candida auris AR Bank # 386 assessed as fungal growth inhibition by double dilution method; assay type: functional; conditions: Candidozyma auris; procedure, shortened: as §1
[Candida] auris [22] = Antifungal activity against Candida auris AR Bank # 387 assessed as fungal growth inhibition by double dilution method; assay type: functional; conditions: Candidozyma auris; procedure, shortened: as §1
[Candida] auris [23] = Antifungal activity against Candida auris AR Bank # 388 assessed as fungal growth inhibition by double dilution method; assay type: functional; conditions: Candidozyma auris; procedure, shortened: as §1
[Candida] auris [24] = Antifungal activity against Candida auris AR Bank # 389 assessed as fungal growth inhibition by double dilution method; assay type: functional; conditions: Candidozyma auris; procedure, shortened: as §1
[Candida] auris [25] = Antifungal activity against Candida auris AR Bank # 390 assessed as fungal growth inhibition by double dilution method; assay type: functional; conditions: Candidozyma auris; procedure, shortened: as §1
Candida duobushaemulonii [26] = assay: Antifungal activity against Candida duobushaemulonii AR Bank # 391 assessed as fungal growth inhibition by double dilution method; assay type: functional; conditions: Candidozyma duobushaemuli; procedure, shortened: as §1
Candida duobushaemulonii [27] = assay: Antifungal activity against Candida duobushaemulonii AR Bank # 392 assessed as fungal growth inhibition by double dilution method; assay type: functional; conditions: Candidozyma duobushaemuli; procedure, shortened: as §1
[Candida] haemuloni [28] = Antifungal activity against Candida haemulonii AR Bank # 393 assessed as fungal growth inhibition by double dilution method; assay type: functional; conditions: Candidozyma haemuli; procedure, shortened: as §1
Candida duobushaemulonii [29] = assay: Antifungal activity against Candida duobushaemulonii AR Bank # 394 assessed as fungal growth inhibition by double dilution method; assay type: functional; conditions: Candidozyma duobushaemuli; procedure, shortened: as §1
[Candida] haemuloni [30] = Antifungal activity against Candida haemulonii AR Bank # 395 assessed as fungal growth inhibition by double dilution method; assay type: functional; conditions: Candidozyma haemuli; procedure, shortened: as §1
Kodamaea ohmeri = assay: Antifungal activity against Kodamaea ohmeri AR Bank # 396 assessed as fungal growth inhibition by double dilution method; assay type: functional; procedure, shortened: as §1
Pichia kudriavzevii [31] = assay: Antifungal activity against Pichia kudriavzevii AR Bank # 397 assessed as fungal growth inhibition by double dilution method; assay type: functional; procedure, shortened: as §1
Clavispora lusitaniae = assay: Antifungal activity against Clavispora lusitaniae AR Bank # 398 assessed as fungal growth inhibition by double dilution method; assay type: functional; procedure, shortened: as §1
Saccharomyces cerevisiae [32] = assay: Antifungal activity against Saccharomyces cerevisiae AR Bank # 399 assessed as fungal growth inhibition by double dilution method; assay type: functional; procedure, shortened: as §1
Saccharomyces cerevisiae [33] = assay: Antifungal activity against Saccharomyces cerevisiae AR Bank # 400 assessed as fungal growth inhibition by double dilution method; assay type: functional; procedure, shortened: as §1
Candida albicans [34] = assay: Antibiofilm activity against Candida albicans ATCC 10231 assessed as reduction in biofilm production at 1.96 to 3.9 microg/ml by biofilm formation assay; assay type: functional, organism-based; conditions: dose 1.96-3.9 µg/ml

Compound	MIC (Candida albicans [1])	MIC (Candida albicans [2])	MIC (Candida albicans [3])	MIC (Candida albicans [4])	MIC (Candida albicans [5])	MIC (Candida albicans [6])	MIC (Candida albicans [7])	MIC (Nakaseomyces glabratus [8])	MIC (Pichia kudriavzevii [9])	MIC (Nakaseomyces glabratus [10])	MIC ([Candida] auris [11])	MIC ([Candida] auris [12])	MIC (Cryptococcus neoformans)	MIC (Aspergillus terreus)	MIC (Aspergillus fumigatus [13])	MIC (Aspergillus flavus)	MIC (Aspergillus nidulans)	MIC (Aspergillus fumigatus [14])	MIC (Aspergillus fumigatus [15])	MIC ([Candida] auris [16])	also measured
O=C(NNc1cc(Cl)cc(Cl)c1)c1ccccn1	0.24 µg/mL (≈ 0.851 µM)	1.95 µg/mL (≈ 6.91 µM)	1.95 µg/mL (≈ 6.91 µM)	0.98 µg/mL (≈ 3.47 µM)	1.95 µg/mL (≈ 6.91 µM)	3.9 µg/mL (≈ 13.8 µM)	1.95 µg/mL (≈ 6.91 µM)	7.8 µg/mL (≈ 27.6 µM)	0.98 µg/mL (≈ 3.47 µM)	1.95 µg/mL (≈ 6.91 µM)	7.8 µg/mL (≈ 27.6 µM)	1.95 µg/mL (≈ 6.91 µM)	0.49 µg/mL (≈ 1.74 µM)	1.95 µg/mL (≈ 6.91 µM)	> 31.3 µg/mL	> 31.3 µg/mL	0.49 µg/mL (≈ 1.74 µM)	> 31.3 µg/mL	> 31.3 µg/mL	3.9 µg/mL (≈ 13.8 µM)	MIC ([Candida] auris [17]): 0.98 µg/mL (≈ 3.47 µM); MIC ([Candida] auris [18]): 1.95 µg/mL (≈ 6.91 µM); MIC ([Candida] auris [19]): 7.8 µg/mL (≈ 27.6 µM); MIC ([Candida] auris [20]): 1.95 µg/mL (≈ 6.91 µM); MIC ([Candida] auris [21]): 0.98 µg/mL (≈ 3.47 µM); MIC ([Candida] auris [22]): 0.98 µg/mL (≈ 3.47 µM); MIC ([Candida] auris [23]): 3.9 µg/mL (≈ 13.8 µM); MIC ([Candida] auris [24]): 1.95 µg/mL (≈ 6.91 µM); MIC ([Candida] auris [25]): 3.9 µg/mL (≈ 13.8 µM); MIC (Candida duobushaemulonii [26]): 0.98 µg/mL (≈ 3.47 µM); MIC (Candida duobushaemulonii [27]): 0.98 µg/mL (≈ 3.47 µM); MIC ([Candida] haemuloni [28]): 0.24 µg/mL (≈ 0.851 µM); MIC (Candida duobushaemulonii [29]): 0.49 µg/mL (≈ 1.74 µM); MIC ([Candida] haemuloni [30]): 0.24 µg/mL (≈ 0.851 µM); MIC (Kodamaea ohmeri): 0.49 µg/mL (≈ 1.74 µM); MIC (Pichia kudriavzevii [31]): 0.49 µg/mL (≈ 1.74 µM); MIC (Clavispora lusitaniae): 3.9 µg/mL (≈ 13.8 µM); MIC (Saccharomyces cerevisiae [32]): 3.9 µg/mL (≈ 13.8 µM); MIC (Saccharomyces cerevisiae [33]): 3.9 µg/mL (≈ 13.8 µM); Activity (Candida albicans [34]): inactive
COc1cccc(NNC(=O)c2ccccn2)c1	0.24 µg/mL (≈ 0.987 µM)	0.98 µg/mL (≈ 4.03 µM)	0.98 µg/mL (≈ 4.03 µM)	1.95 µg/mL (≈ 8.02 µM)	1.95 µg/mL (≈ 8.02 µM)	1.95 µg/mL (≈ 8.02 µM)	0.98 µg/mL (≈ 4.03 µM)	15.6 µg/mL (≈ 64.1 µM)	0.49 µg/mL (≈ 2.01 µM)	3.9 µg/mL (≈ 16 µM)	0.98 µg/mL (≈ 4.03 µM)	0.98 µg/mL (≈ 4.03 µM)	0.24 µg/mL (≈ 0.987 µM)	3.9 µg/mL (≈ 16 µM)	7.8 µg/mL (≈ 32.1 µM)	> 31.3 µg/mL	1.95 µg/mL (≈ 8.02 µM)	3.9 µg/mL (≈ 16 µM)	> 31.3 µg/mL	3.9 µg/mL (≈ 16 µM)	MIC ([Candida] auris [17]): 0.98 µg/mL (≈ 4.03 µM); MIC ([Candida] auris [18]): 0.98 µg/mL (≈ 4.03 µM); MIC ([Candida] auris [19]): 0.98 µg/mL (≈ 4.03 µM); MIC ([Candida] auris [20]): 3.9 µg/mL (≈ 16 µM); MIC ([Candida] auris [21]): 0.49 µg/mL (≈ 2.01 µM); MIC ([Candida] auris [22]): 0.49 µg/mL (≈ 2.01 µM); MIC ([Candida] auris [23]): 3.9 µg/mL (≈ 16 µM); MIC ([Candida] auris [24]): 0.49 µg/mL (≈ 2.01 µM); MIC ([Candida] auris [25]): 0.98 µg/mL (≈ 4.03 µM); MIC (Candida duobushaemulonii [26]): 1.95 µg/mL (≈ 8.02 µM); MIC (Candida duobushaemulonii [27]): 1.95 µg/mL (≈ 8.02 µM); MIC ([Candida] haemuloni [28]): 0.49 µg/mL (≈ 2.01 µM); MIC (Candida duobushaemulonii [29]): 0.98 µg/mL (≈ 4.03 µM); MIC ([Candida] haemuloni [30]): 0.49 µg/mL (≈ 2.01 µM); MIC (Kodamaea ohmeri): 0.49 µg/mL (≈ 2.01 µM); MIC (Pichia kudriavzevii [31]): 0.49 µg/mL (≈ 2.01 µM); MIC (Clavispora lusitaniae): 1.95 µg/mL (≈ 8.02 µM); MIC (Saccharomyces cerevisiae [32]): 7.8 µg/mL (≈ 32.1 µM); MIC (Saccharomyces cerevisiae [33]): 7.8 µg/mL (≈ 32.1 µM); Activity (Candida albicans [34]): Active

Source: ChEMBL document CHEMBL5329156, “Discovery and development of novel substituted monohydrazides as potent antifungal agents” (RSC Med Chem, 2023)
